Measurements from ChEMBL document CHEMBL3425425, “6-Substituted sulfocoumarins are selective carbonic anhdydrase IX and XII inhibitors with significant cytotoxicity against colorectal cancer cells” (J Med Chem, 2015).
Active and inactive are the calls of the source. No cut-off for these calls is given here.

Legend:
[1] = target: Carbonic anhydrase 1 (Homo sapiens, UniProt P00915); experiment: Inhibition of human recombinant carbonic anhdydrase-1 expressed in Escherichia coli pre-incubated for 6 hrs by stopped-flow CO2 hydration assay
Sequence of Carbonic anhydrase 1 (P00915 whole entry): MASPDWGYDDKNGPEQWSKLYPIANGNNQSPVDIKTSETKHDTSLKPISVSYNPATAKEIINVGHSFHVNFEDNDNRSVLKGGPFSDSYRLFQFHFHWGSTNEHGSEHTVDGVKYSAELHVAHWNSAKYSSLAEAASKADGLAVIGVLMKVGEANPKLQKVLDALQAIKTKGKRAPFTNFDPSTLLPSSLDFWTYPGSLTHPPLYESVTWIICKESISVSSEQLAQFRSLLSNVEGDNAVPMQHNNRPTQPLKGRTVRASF

[2] = target: Carbonic anhydrase 2 (Homo sapiens, UniProt P00918); experiment: Inhibition of human recombinant carbonic anhdydrase-2 expressed in Escherichia coli pre-incubated for 6 hrs by stopped-flow CO2 hydration assay
[3] = target: Carbonic anhydrase 9 (Homo sapiens, UniProt Q16790); experiment: Inhibition of human recombinant carbonic anhdydrase-9 expressed in Escherichia coli pre-incubated for 6 hrs by stopped-flow CO2 hydration assay
[4] = tested on: HT-29; experiment: Cytotoxicity against human HT-29 cells assessed as reduction in cell viability at 100 uM incubated for 72 hrs under hypoxic conditions by MTT assay; type: functional, cell-based
Summary of the method: (§1)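 Cells were kept in high-glucose DMEM with 20% FBS at 37 °C, seeded at 1 × 10^4/well and treated 24 h later at 0–300 μM (0, 30, 100, 300) for 16, 48 or 72 h. Incubation was in a hypoxic chamber (0.1% O2, 5% CO2, residual N2). Viability was measured by MTT (1 mg/mL, 30 min, 37 °C), with DMSO-solubilized formazan read at 550 nm and expressed against untreated control = 100%. Mean ± SEM of three experiments.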

[5] = tested on: HT-29; experiment: Cytotoxicity against human HT-29 cells assessed as reduction in cell viability at 100 uM incubated for 72 hrs under normoxic conditions by MTT assay; type: functional, cell-based
Summary of the method: (§2)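 HT-29 cells were grown in high-glucose DMEM with 20% FBS at 37 °C and plated at 1 × 10^4/well. After 24 h they were exposed to 0, 30, 100 or 300 μM for 16, 48 or 72 h in normoxia (20% O2, air, 5% CO2). Washed cells got 1 mg/mL MTT for 30 min at 37 °C, formazan was dissolved in DMSO and A550 read. Untreated set at 100%. Quadruplicates, ≥3 cell batches; mean ± SEM.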

[6] = tested on: HT-29; experiment: Cytotoxicity against human HT-29 cells assessed as reduction in cell viability at 30 to 300 uM incubated for 16 to 72 hrs under normoxic conditions by MTT assay; type: functional, cell-based; summary of the method: as §2
[7] = tested on: HT-29; experiment: Cytotoxicity against human HT-29 cells assessed as reduction in cell viability at 30 to 300 uM incubated for 16 to 72 hrs under hypoxic conditions by MTT assay; type: functional, cell-based; summary of the method: as §1
[8] = tested on: HT-29; experiment: Cytotoxicity against human HT-29 cells assessed as reduction in cell viability at 30 uM incubated for 16 hrs under normoxic conditions by MTT assay; type: functional, cell-based; summary of the method: as §2
[9] = tested on: HT-29; experiment: Cytotoxicity against human HT-29 cells assessed as cell viability at 30 uM incubated for 72 hrs under normoxic conditions by MTT assay; type: functional; details: HT-29, 72 h, read-out: Activity; summary of the method: as §2
[10] = tested on: HT-29; experiment: Cytotoxicity against human HT-29 cells assessed as cell viability at 100 uM incubated for 16 hrs under normoxic conditions by MTT assay; type: functional; details: HT-29, 16 h, read-out: Activity; summary of the method: as §2
[11] = tested on: HT-29; experiment: Cytotoxicity against human HT-29 cells assessed as cell viability at 100 uM incubated for 48 hrs under normoxic conditions by MTT assay; type: functional; details: HT-29, 48 h, read-out: Activity; summary of the method: as §2
[12] = tested on: HT-29; experiment: Cytotoxicity against human HT-29 cells assessed as cell viability at 100 uM incubated for 72 hrs under normoxic conditions by MTT assay; type: functional; details: HT-29, 72 h, read-out: Activity; summary of the method: as §2
[13] = tested on: HT-29; experiment: Cytotoxicity against human HT-29 cells assessed as reduction in cell viability at 300 uM incubated for 16 to 72 hrs under normoxic conditions by MTT assay; type: functional, cell-based; summary of the method: as §2
[14] = tested on: HT-29; experiment: Cytotoxicity against human HT-29 cells assessed as cell viability at 100 uM incubated for 72 hrs under hypoxic conditions by MTT assay; type: functional; details: HT-29, 72 h, read-out: Activity; summary of the method: as §1

Row | SMILES | Ki [1] [µM] | Ki [2] [µM] | Ki [3] [µM] | further results
1 | O=C(Nc1ccc2c(c1)C=CS(=O)(=O)O2)c1ccccc1Br | > 10 | > 10 | 0.0097 | Activity [4]: Active; Activity [5]: Active
2 | CC(C)(C)C(=O)Nc1ccc2c(c1)C=CS(=O)(=O)O2 | > 10 | > 10 | 0.0056 | 
3 | CC(=O)Nc1ccc2c(c1)C=CS(=O)(=O)O2 | > 10 | > 10 | 0.0172 | 
4 | O=C(Nc1ccc2c(c1)C=CS(=O)(=O)O2)c1ccncc1 | > 10 | > 10 | 0.0077 | Activity [6]: inactive; Activity [7]: inactive
5 | COc1ccc2c(c1)C=CS(=O)(=O)O2 | > 10 | > 10 | 0.0421 | 
6 | O=C(Nc1ccc2c(c1)C=CS(=O)(=O)O2)c1cccnc1 | > 10 | > 10 | 0.0105 | 
7 | O=C(Nc1ccc2c(c1)C=CS(=O)(=O)O2)c1cccs1 | > 10 | > 10 | 0.0295 | 
8 | O=C(Nc1ccc2c(c1)C=CS(=O)(=O)O2)c1ccco1 | > 10 | > 10 | 0.033 | 
9 | O=C(Nc1ccc2c(c1)C=CS(=O)(=O)O2)c1ccccc1I | > 10 | > 10 | 0.0091 | 
10 | O=C(Nc1ccc2c(c1)C=CS(=O)(=O)O2)c1ccccc1 | > 10 | > 10 | 0.0066 | Activity [8]: Active; viability at 30 µM [9]: 43%; viability at 100 µM [10]: 52%; viability at 100 µM [11]: 60%; viability at 100 µM [12]: 40%; Activity [13]: inactive; viability at 100 µM [14]: 35%
11 | N#Cc1ccc2c(c1)C=CS(=O)(=O)O2 | > 10 | > 10 | 0.0338 | 
12 | Cc1ccc(C(=O)Nc2ccc3c(c2)C=CS(=O)(=O)O3)cc1 | > 10 | > 10 | 0.009 | 
13 | O=C(Cc1ccccc1)Nc1ccc2c(c1)C=CS(=O)(=O)O2 | > 10 | > 10 | 0.0813 | 
14 | C[N+](C)(C)c1ccc2c(c1)C=CS(=O)(=O)O2 | > 10 | > 10 | 0.0096 | Activity [6]: inactive; Activity [7]: inactive
